# According to ChEMBL document CHEMBL1126902, “Synthesis, chemical reactivity, and antitumor evaluation of congeners of carmethizole hydrochloride, an experimental "acylated vinylogous carbinolamine" tumor inhibitor” (J Med Chem, 1993):
# Legend:
# [1] = tested on: P388; assay: Percent increase in life span of dying mice tested in vivo at 43.5 mg/kg against ip implanted P388 Leukemia in mice; format: functional; details: Mus musculus, route intraperitoneal
# Procedure, shortened: (§1)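 Portage-CD2F1 female mice inoculated ip with ascitic fluid carrying ca. 5.2×10^6 P388 leukemia cells. Drug given ip daily on days 1-5, starting 24 h after inoculation, dosed by average body weight. %ILS is from the median day of death of dying mice versus controls.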
# [2] = tested on: P388; assay: Change in tumor cell population in ip implanted P388 Leukemia in mice after administration of compound at 10.9 mg/kg; format: functional, Mus musculus; details: route intraperitoneal
# Procedure, shortened: (§2)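 Female Portage-CD2F1 mice were inoculated ip with ascitic fluid holding ca. 5.2×10^6 P388 cells. Dosing was ip on days 1-5, starting 24 h after inoculation, by average body weight, as a solution or suspension in saline plus Tween 80. KE is the net log change in viable tumor cell population from start to end of the treatment period.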
# [3] = tested on: P388; assay: Change in tumor cell population in ip implanted P388 Leukemia in mice after administration of compound at 87 mg/kg; format: functional, Mus musculus; details: route intraperitoneal
# Procedure, shortened: (§3)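 P388 leukemia: ascitic fluid with ca. 5.2×10^6 cells inoculated ip into Portage-CD₂F₁ female mice. Drug given ip on days 1-5, starting 24 h after inoculation, dosed by average body weight. Vehicle was saline plus Tween 80, as a solution or suspension. KE = net log change in viable tumor cells from start to end of treatment.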
# [4] = Change in tumor cell population in ip implanted LOX amelanotic melanoma in mice after administration of compound at 87 mg/kg; format: functional, Mus musculus; details: route intraperitoneal
# Procedure, shortened: (§4)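 Female CD2F1 mice were implanted ip with ascitic fluid holding ca. 1.7×10^6 LOX cells. Dosing was ip on days 1, 5 and 9, starting 24 h after implantation, by exact body weight, as a solution or suspension in saline plus Tween 80, freshly prepared daily. KE is the net log change in viable tumor cells from start to end of treatment. Bracketed KE assumes Poisson survival, with 60-day survivors tumor-free.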
# [5] = tested on: P388; assay: Percent increase in life span of dying mice tested in vivo at 87 mg/kg against ip implanted P388 Leukemia in mice; format: functional; details: Mus musculus, route intraperitoneal
# Procedure, shortened: (§5)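 Portage-CD2F1 female mice were inoculated ip with ascitic fluid containing ca. 5.2×10^6 P388 leukemia cells. Drug was given ip daily on days 1-5, starting 24 h after inoculation, and dosed by average body weight. %ILS was calculated from the median day of death of dying mice versus controls.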
# [6] = tested on: P388; assay: Percent increase in life span of dying mice tested in vivo at 10.9 mg/kg against ip implanted P388 Leukemia in mice; format: functional; details: Mus musculus, route intraperitoneal; procedure, shortened: as §1
# [7] = Change in tumor cell population in ip implanted LOX amelanotic melanoma in mice after administration of compound at 43.5 mg/kg; format: functional, Mus musculus; details: route intraperitoneal; procedure, shortened: as §4
# [8] = Percent increase in life span of dying mice tested in vivo at 21.75 mg/kg against ip implanted LOX amelanotic melanoma in mice (60-day survivors); format: functional; details: Mus musculus, 1440 h, route intraperitoneal
# Procedure, shortened: (§6)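 Female CD2F1 mice implanted ip with ascitic fluid carrying ca. 1.7×10^6 LOX amelanotic melanoma cells. Drug given ip on days 1, 5 and 9, starting 24 h after implant, dosed by exact body weight; solutions or suspensions made fresh daily. %ILS is from the median day of death of dying mice versus controls, excluding 60-day survivors.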
# [9] = Percent increase in life span of dying mice tested in vivo at 87 mg/kg against ip implanted LOX amelanotic melanoma in mice (60-day survivors); format: functional; details: Mus musculus, 1440 h, route intraperitoneal
# Procedure, shortened: (§7)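 Nude CD2F1 female mice were implanted ip with ascitic fluid containing ca. 1.7×10^6 LOX amelanotic melanoma cells. Drug was given ip on days 1, 5 and 9, starting 24 h after implantation, and dosed by exact body weight. Solutions or suspensions were made fresh daily in saline plus Tween 80. %ILS was calculated from the median day of death of dying mice versus controls, excluding 60-day survivors.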
# [10] = Change in tumor cell population in ip implanted LOX amelanotic melanoma in mice after administration of compound at 174 mg/kg; format: functional, Mus musculus; details: route intraperitoneal; procedure, shortened: as §4
# [11] = Percent increase in life span of dying mice tested in vivo at 43.5 mg/kg against ip implanted LOX amelanotic melanoma in mice (60-day survivors); format: functional; details: Mus musculus, 1440 h, route intraperitoneal; procedure, shortened: as §6
# [12] = Percent increase in life span of dying mice tested in vivo at 174 mg/kg against ip implanted LOX amelanotic melanoma in mice (60-day survivors); format: functional; details: Mus musculus, 1440 h, route intraperitoneal; procedure, shortened: as §6
# [13] = tested on: P388; assay: Change in tumor cell population in ip implanted P388 Leukemia in mice after administration of compound at 21.8 mg/kg; format: functional, Mus musculus; details: route intraperitoneal; procedure, shortened: as §2
# [14] = tested on: P388; assay: Change in tumor cell population in ip implanted P388 Leukemia in mice after administration of compound at 43.5 mg/kg; format: functional, Mus musculus; details: route intraperitoneal; procedure, shortened: as §2
# [15] = Change in tumor cell population in ip implanted LOX amelanotic melanoma in mice after administration of compound at 21.75 mg/kg; format: functional, Mus musculus; details: route intraperitoneal; procedure, shortened: as §4
# [16] = tested on: P388; assay: Percent increase in life span of dying mice tested in vivo at 21.8 mg/kg against ip implanted P388 Leukemia in mice; format: functional; details: Mus musculus, route intraperitoneal; procedure, shortened: as §1
# [17] = Percent increase in life span of dying mice tested in vivo at 24.75 mg/kg against ip implanted LOX amelanotic melanoma in mice (60-day survivors); format: functional; details: Mus musculus, 1440 h, route intraperitoneal; procedure, shortened: as §6
# [18] = Change in tumor cell population in ip implanted LOX amelanotic melanoma in mice after administration of compound at 99 mg/kg; format: functional, Mus musculus; details: route intraperitoneal; procedure, shortened: as §4
# [19] = Change in tumor cell population in ip implanted LOX amelanotic melanoma in mice after administration of compound at 49.5 mg/kg; format: functional, Mus musculus; details: route intraperitoneal; procedure, shortened: as §4
# [20] = tested on: P388; assay: Change in tumor cell population in ip implanted P388 Leukemia in mice after administration of compound at 24.8 mg/kg; format: functional, Mus musculus; details: route intraperitoneal; procedure, shortened: as §2
# [21] = tested on: P388; assay: Percent increase in life span of dying mice tested in vivo at 24.8 mg/kg against ip implanted P388 Leukemia in mice; format: functional; details: Mus musculus, route intraperitoneal; procedure, shortened: as §1
# [22] = Percent increase in life span of dying mice tested in vivo at 198 mg/kg against ip implanted LOX amelanotic melanoma in mice (60-day survivors); format: functional; details: Mus musculus, 1440 h, route intraperitoneal; procedure, shortened: as §6
# [23] = tested on: P388; assay: Percent increase in life span of dying mice tested in vivo at 99 mg/kg against ip implanted P388 Leukemia in mice; format: functional; details: Mus musculus, route intraperitoneal; procedure, shortened: as §5
# [24] = Change in tumor cell population in ip implanted LOX amelanotic melanoma in mice after administration of compound at 198 mg/kg; format: functional, Mus musculus; details: route intraperitoneal; procedure, shortened: as §4
# [25] = Percent increase in life span of dying mice tested in vivo at 49.5 mg/kg against ip implanted LOX amelanotic melanoma in mice (60-day survivors); format: functional; details: Mus musculus, 1440 h, route intraperitoneal; procedure, shortened: as §6
# [26] = tested on: P388; assay: Change in tumor cell population in ip implanted P388 Leukemia in mice after administration of compound at 99 mg/kg; format: functional, Mus musculus; details: route intraperitoneal; procedure, shortened: as §3
# [27] = Change in tumor cell population in ip implanted LOX amelanotic melanoma in mice after administration of compound at 24.75 mg/kg; format: functional, Mus musculus; details: route intraperitoneal; procedure, shortened: as §4
# [28] = tested on: P388; assay: Percent increase in life span of dying mice tested in vivo at 12.4 mg/kg against ip implanted P388 Leukemia in mice; format: functional; details: Mus musculus, route intraperitoneal; procedure, shortened: as §1
# [29] = tested on: P388; assay: Percent increase in life span of dying mice tested in vivo at 49.5 mg/kg against ip implanted P388 Leukemia in mice; format: functional; details: Mus musculus, route intraperitoneal; procedure, shortened: as §1
# [30] = Percent increase in life span of dying mice tested in vivo at 99 mg/kg against ip implanted LOX amelanotic melanoma in mice (60-day survivors); format: functional; details: Mus musculus, 1440 h, route intraperitoneal; procedure, shortened: as §7
# [31] = tested on: P388; assay: Change in tumor cell population in ip implanted P388 Leukemia in mice after administration of compound at 49.5 mg/kg; format: functional, Mus musculus; details: route intraperitoneal; procedure, shortened: as §3
# [32] = tested on: P388; assay: Change in tumor cell population in ip implanted P388 Leukemia in mice after administration of compound at 12.4 mg/kg; format: functional, Mus musculus; details: route intraperitoneal; procedure, shortened: as §2
compound,measurement,setting,value
CCSc1nc(COC(=O)NC)c(COC(=O)NC)n1C,ILS at 43.5 mg/kg,[1],64%
same,KE,[2],-0.6
same,KE,[3],-4.3
same,KE,[4],-2.1
same,ILS at 87 mg/kg,[5],99%
same,ILS at 10.9 mg/kg,[6],47%
same,KE,[7],-0.5
same,ILS at 21.75 mg/kg,[8],44%
same,ILS at 87 mg/kg,[9],85%
same,KE,[10],-2.5
same,ILS at 43.5 mg/kg,[11],52%
same,ILS at 174 mg/kg,[12],95%
same,KE,[13],-1.3
same,KE,[14],-1.9
same,KE,[15],-0.2
same,ILS at 21.8 mg/kg,[16],56%
CCC[S+]([O-])c1nc(COC(=O)NC)c(COC(=O)NC)n1C (configuration not stated),ILS at 24.75 mg/kg,[17],-2%
same,KE,[18],1.6
same,KE,[19],1
same,KE,[20],1
same,ILS at 24.8 mg/kg,[21],25%
same,ILS at 198 mg/kg,[22],21%
same,ILS at 99 mg/kg,[23],27%
same,KE,[24],0.8
same,ILS at 49.5 mg/kg,[25],15%
same,KE,[26],0.9
same,KE,[27],1.7
same,ILS at 12.4 mg/kg,[28],10%
same,ILS at 49.5 mg/kg,[29],27%
same,ILS at 99 mg/kg,[30],1%
same,KE,[31],0.9
same,KE,[32],1.4
